Results reported in ChEMBL document CHEMBL1132155, “Endothelin antagonists: substituted mesitylcarboxamides with high potency and selectivity for ET(A) receptors” (J Med Chem, 1999).
Converted amounts (≈) assume the structure as drawn.

target: T1, Endothelin-1 receptor (Homo sapiens) (UniProt P25101); experiment: Competitive binding to Endothelin A receptor by displacement of [125I]ET1 (Relative IC50 was calculated as IC50 of compound/IC50 of TBC11251); conditions: not given
T1 sequence (whole entry): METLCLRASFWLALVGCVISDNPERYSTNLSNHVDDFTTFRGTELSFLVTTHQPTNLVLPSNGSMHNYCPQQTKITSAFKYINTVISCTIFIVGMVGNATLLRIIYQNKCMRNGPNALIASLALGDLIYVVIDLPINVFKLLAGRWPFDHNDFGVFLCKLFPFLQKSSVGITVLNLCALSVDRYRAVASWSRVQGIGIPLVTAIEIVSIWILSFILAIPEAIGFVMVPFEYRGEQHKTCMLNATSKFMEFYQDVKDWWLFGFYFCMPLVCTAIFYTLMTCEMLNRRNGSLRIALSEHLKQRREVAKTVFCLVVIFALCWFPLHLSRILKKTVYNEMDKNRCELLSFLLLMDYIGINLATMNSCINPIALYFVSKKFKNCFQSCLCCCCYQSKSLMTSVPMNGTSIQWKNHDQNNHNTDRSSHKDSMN

Going from Cc1cc(C)c(NC(=O)c2sccc2S(=O)(=O)Nc2onc(C)c2Cl)c(C)c1C#N to Cc1cc(C)c(NC(=O)c2sccc2S(=O)(=O)Nc2onc(C)c2Cl)c(C)c1O, the Relative ET-A IC50 rises from 0.1 to 0.11.

Going from COC(=O)Oc1c(C)cc(C)c(NC(=O)c2sccc2S(=O)(=O)Nc2onc(C)c2Cl)c1C to CC(=O)Oc1c(C)cc(C)c(NC(=O)c2sccc2S(=O)(=O)Nc2onc(C)c2Cl)c1C, the Relative ET-A IC50 rises from 0.05 to 0.11.

Going from Cc1cc(C)c(C(=O)O)c(C)c1NC(=O)c1sccc1S(=O)(=O)Nc1onc(C)c1Cl to Cc1cc(C)c(NC(=O)c2sccc2S(=O)(=O)Nc2onc(C)c2Cl)c(C)c1CC(=O)O, the Relative ET-A IC50 falls from 0.79 to 0.12.

Compared with Cc1cc(C)c(N(C)C)c(C)c1NC(=O)c1sccc1S(=O)(=O)Nc1onc(C)c1Cl, Cc1cc(C)c(OC(=S)N(C)C)c(C)c1NC(=O)c1sccc1S(=O)(=O)Nc1onc(C)c1Cl is higher in Relative ET-A IC50: 0.07 for the first, 0.09 for the second.

Compared with Cc1cc(C)c(S(N)(=O)=O)c(C)c1NC(=O)c1sccc1S(=O)(=O)Nc1onc(C)c1Cl, Cc1cc(C)c(OS(=O)(=O)N(C)C)c(C)c1NC(=O)c1sccc1S(=O)(=O)Nc1onc(C)c1Cl is higher in Relative ET-A IC50: 0.06 for the first, 2.3 for the second.

Compared with Cc1noc(NS(=O)(=O)c2ccsc2C(=O)Nc2c(C)c(CC#N)c(C)c(CC#N)c2C)c1Cl, COC(=O)Cc1c(C)cc(C)c(NC(=O)c2sccc2S(=O)(=O)Nc2onc(C)c2Cl)c1C is lower in Relative ET-A IC50: 3110 for the first, 0.07 for the second.

Compared with Cc1cc(C)c(CC(=O)c2sccc2S(=O)(=O)Nc2onc(C)c2Cl)c(C)c1O, COc1c(C)cc(C)c(CC(=O)c2sccc2S(=O)(=O)Nc2onc(C)c2Cl)c1C is higher in Relative ET-A IC50: 0.08 for the first, 0.13 for the second.

First: Cc1cc(C)c(OCC(=O)O)c(C)c1NC(=O)c1sccc1S(=O)(=O)Nc1onc(C)c1Cl
Second: Cc1cc(C)c(OCC2CC2)c(C)c1NC(=O)c1sccc1S(=O)(=O)Nc1onc(C)c1Cl
The Relative ET-A IC50 of the first is lower: 0.05 for the first, 0.07 for the second.

First: Cc1cc(C)c(NC(=O)c2sccc2S(=O)(=O)Nc2onc(C)c2Cl)c(C)c1COC(=S)N(C)C
Second: Cc1cc(C)c(N2CCCC2)c(C)c1NC(=O)c1sccc1S(=O)(=O)Nc1onc(C)c1Cl
The Relative ET-A IC50 of the first is higher: 0.21 for the first, 0.15 for the second.

Going from COCCOCCOCC(=O)Oc1c(C)cc(C)c(NC(=O)c2sccc2S(=O)(=O)Nc2onc(C)c2Cl)c1C to COC(=O)c1cc(C)cc(C)c1NC(=O)c1sccc1S(=O)(=O)Nc1onc(C)c1Cl, the Relative ET-A IC50 falls from 0.5 to 0.16.

Compared with Cc1nc(C)c(NC(=O)c2sccc2S(=O)(=O)Nc2onc(C)c2Cl)c(C)n1, Cc1cc(C)c(NC(=O)c2sccc2S(=O)(=O)Nc2noc(C)c2Cl)c(C)c1CO is lower in Relative ET-A IC50: 0.25 for the first, 0.06 for the second.

For Cc1cc2c(cc1C(CC(=O)O)C(=O)c1sccc1S(=O)(=O)Nc1onc(C)c1Cl)OCO2 (stereo not given), the Relative ET-A IC50 was 5.36.

system: not listed separately; experiment: Compound was evaluated for the aqueous solubility (AS) in mg/mL (Measured in 0.2 M phosphate buffer of pH 7.4); format: physicochemical; conditions: read-out: AS
In short: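 Solubility measured in 0.2 M phosphate buffer, pH 7.4. Where a preformed sodium salt was used, it was measured in saline (9 mg/mL).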

Going from Cc1cc(C)c(NC(=O)c2sccc2S(=O)(=O)Nc2onc(C)c2Cl)c(C)c1C#N to Cc1cc(C)c(NC(=O)c2sccc2S(=O)(=O)Nc2onc(C)c2Cl)c(C)c1O, the solubility rises from 37 mg/mL (≈ 79.6 mM) to 83 mg/mL (≈ 182 mM) (2.2-fold).

First: Cc1cc(C)c(N(C)C)c(C)c1NC(=O)c1sccc1S(=O)(=O)Nc1onc(C)c1Cl
Second: Cc1cc(C)c(S(N)(=O)=O)c(C)c1NC(=O)c1sccc1S(=O)(=O)Nc1onc(C)c1Cl
The solubility of the first is 1.7-fold higher: 50 mg/mL (≈ 104 mM) for the first, 30 mg/mL (≈ 57.8 mM) for the second.

system: Rattus norvegicus; experiment: Compound was evaluated for the effective oral dose in Acute Pulmonary Hypertension Rat Model after administering 2 hours prior to experiment; format: functional; conditions: not given
In short: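 Rat model of acute hypoxia-induced pulmonary hypertension. Compound given orally 2 h before hypoxia. Reported value is the lowest tested dose giving 90–100% inhibition of mean pulmonary arterial pressure; mean systemic arterial pressure and heart rate were also monitored. Some entries give % inhibition at 5 mg/kg.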

Cc1cc(C)c(S(N)(=O)=O)c(C)c1NC(=O)c1sccc1S(=O)(=O)Nc1onc(C)c1Cl and Cc1cc(C)c(NC(=O)c2sccc2S(=O)(=O)Nc2onc(C)c2Cl)c(C)c1O are the same in Effective dose: 5 mg/kg for the first, 5 mg/kg for the second.

system: Rattus norvegicus; experiment: Compound was evaluated for the biological half-life when administered orally in Acute Pulmonary Hypertension Rat Model; NM=Not measurable (T1/2 h); format: ADME, organism-based; conditions: in vivo, po
In short: (§1)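 Adult Harlan Sprague–Dawley rats received 50 mg/kg by gavage in 0.5% high-viscosity carboxymethyl cellulose (5 mL/kg). Serial 200 μL tail-vein blood samples were taken at selected times into heparin-coated tubes. Red cells were removed by centrifugation and plasma stored at −80 °C. Plasma proteins were precipitated with acetonitrile before HPLC analysis; serum half-life was derived from these samples.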

In the case of COC(=O)Oc1c(C)cc(C)c(NC(=O)c2sccc2S(=O)(=O)Nc2onc(C)c2Cl)c1C, the T1/2 was “Not Active”.

system: not listed separately; experiment: Compound was evaluated for the biological half-life when administered orally in Acute Pulmonary Hypertension Rat Model; format: ADME, organism-based; conditions: in vivo, po; in short: as §1

Compared with Cc1cc(C)c(NC(=O)c2sccc2S(=O)(=O)Nc2onc(C)c2Cl)c(C)c1C#N, Cc1cc(C)c(NC(=O)c2sccc2S(=O)(=O)Nc2onc(C)c2Cl)c(C)c1O is 4.1-fold higher in half-life: 1.8 h for the first, 7.3 h for the second.

Going from Cc1cc(C)c(N(C)C)c(C)c1NC(=O)c1sccc1S(=O)(=O)Nc1onc(C)c1Cl to Cc1cc(C)c(S(N)(=O)=O)c(C)c1NC(=O)c1sccc1S(=O)(=O)Nc1onc(C)c1Cl, the half-life rises from 1 h to 1.5 h (1.5-fold).

Cc1cc(C)c(CC(=O)c2sccc2S(=O)(=O)Nc2onc(C)c2Cl)c(C)c1O and COc1c(C)cc(C)c(CC(=O)c2sccc2S(=O)(=O)Nc2onc(C)c2Cl)c1C are within 1.5-fold of each other in half-life: 3.9 h for the first, 3.86 h for the second.

target: Endothelin receptor, ET-A/ET-B (Homo sapiens) (UniProt P24530+P25101); experiment: Compound was evaluated for the selectivity of ET-A receptors (ET-B IC50/ ET-A IC50); format: protein assay; conditions: not given
Sequence (P24530 whole entry, looked up, one chain of several): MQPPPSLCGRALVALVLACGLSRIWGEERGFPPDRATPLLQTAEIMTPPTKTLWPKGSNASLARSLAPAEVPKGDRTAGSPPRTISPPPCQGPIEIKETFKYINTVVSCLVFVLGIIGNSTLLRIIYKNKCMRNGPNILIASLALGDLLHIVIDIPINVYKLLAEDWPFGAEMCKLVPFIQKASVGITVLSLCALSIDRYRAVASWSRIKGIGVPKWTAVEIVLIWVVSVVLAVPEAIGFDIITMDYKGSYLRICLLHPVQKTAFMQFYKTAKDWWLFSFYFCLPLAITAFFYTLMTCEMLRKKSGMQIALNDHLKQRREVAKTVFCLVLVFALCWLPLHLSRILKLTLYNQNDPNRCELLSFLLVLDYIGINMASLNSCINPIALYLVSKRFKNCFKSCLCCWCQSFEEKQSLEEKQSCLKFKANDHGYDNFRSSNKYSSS

Going from Cc1cc(C)c(NC(=O)c2sccc2S(=O)(=O)Nc2onc(C)c2Cl)c(C)c1C#N to Cc1cc(C)c(NC(=O)c2sccc2S(=O)(=O)Nc2onc(C)c2Cl)c(C)c1O, the Selectivity falls from 37700 to 10900.

First: COC(=O)Oc1c(C)cc(C)c(NC(=O)c2sccc2S(=O)(=O)Nc2onc(C)c2Cl)c1C
Second: CC(=O)Oc1c(C)cc(C)c(NC(=O)c2sccc2S(=O)(=O)Nc2onc(C)c2Cl)c1C
The Selectivity of the first is higher: 22200 for the first, 6970 for the second.

Compared with Cc1cc(C)c(N(C)C)c(C)c1NC(=O)c1sccc1S(=O)(=O)Nc1onc(C)c1Cl, Cc1cc(C)c(OC(=S)N(C)C)c(C)c1NC(=O)c1sccc1S(=O)(=O)Nc1onc(C)c1Cl is lower in Selectivity: 36600 for the first, 22600 for the second.

Compared with Cc1cc(C)c(S(N)(=O)=O)c(C)c1NC(=O)c1sccc1S(=O)(=O)Nc1onc(C)c1Cl, Cc1cc(C)c(OS(=O)(=O)N(C)C)c(C)c1NC(=O)c1sccc1S(=O)(=O)Nc1onc(C)c1Cl is lower in Selectivity: 27800 for the first, 1630 for the second.

Compared with Cc1noc(NS(=O)(=O)c2ccsc2C(=O)Nc2c(C)c(CC#N)c(C)c(CC#N)c2C)c1Cl, Cc1cc(C)c(NC(=O)c2sccc2S(=O)(=O)Nc2onc(C)c2Cl)c(C)c1CC(=O)O is higher in Selectivity: 3 for the first, 59900 for the second.

First: Cc1cc(C)c(CC(=O)c2sccc2S(=O)(=O)Nc2onc(C)c2Cl)c(C)c1O
Second: COc1c(C)cc(C)c(CC(=O)c2sccc2S(=O)(=O)Nc2onc(C)c2Cl)c1C
The Selectivity of the first is higher: 10800 for the first, 7640 for the second.

Going from Cc1cc(C)c(OCC(=O)O)c(C)c1NC(=O)c1sccc1S(=O)(=O)Nc1onc(C)c1Cl to Cc1cc(C)c(OCC2CC2)c(C)c1NC(=O)c1sccc1S(=O)(=O)Nc1onc(C)c1Cl, the Selectivity rises from 23000 to 59400.

Going from Cc1cc(C)c(NC(=O)c2sccc2S(=O)(=O)Nc2onc(C)c2Cl)c(C)c1COC(=S)N(C)C to COC(=O)Cc1c(C)cc(C)c(NC(=O)c2sccc2S(=O)(=O)Nc2onc(C)c2Cl)c1C, the Selectivity rises from 16200 to 114000.

First: Cc1nc(C)c(NC(=O)c2sccc2S(=O)(=O)Nc2onc(C)c2Cl)c(C)n1
Second: COC(=O)c1cc(C)cc(C)c1NC(=O)c1sccc1S(=O)(=O)Nc1onc(C)c1Cl
The Selectivity of the first is lower: 9160 for the first, 36200 for the second.

Cc1cc(C)c(NC(=O)c2sccc2S(=O)(=O)Nc2noc(C)c2Cl)c(C)c1CO showed a Selectivity of 3500.
